A short description of data set [1]: Fluorescence property of compound in MeOH assessed as quantum yield by UV-visible spectrophotometric method. It counts as physicochemical.
The nature of data set [2]: Fluorescence property of compound in EtOH assessed as quantum yield by UV-visible spectrophotometric method. It counts as physicochemical.
Data set [3] is described as follows: Fluorescence property of compound in MeOH assessed as emission wavelength by UV-visible spectrophotometric method. Type of data set: physicochemical. The procedure, abridged:
(§1)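 Fluorescence excitation and emission spectra recorded on the compound at 1 μM in MeOH solution. Maxima of excitation and emission taken from these spectra.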

For data set [4], the target named is T1, Retinoic acid receptor RXR-alpha (Homo sapiens, UniProt P19793).
T1 sequence (P19793 whole entry): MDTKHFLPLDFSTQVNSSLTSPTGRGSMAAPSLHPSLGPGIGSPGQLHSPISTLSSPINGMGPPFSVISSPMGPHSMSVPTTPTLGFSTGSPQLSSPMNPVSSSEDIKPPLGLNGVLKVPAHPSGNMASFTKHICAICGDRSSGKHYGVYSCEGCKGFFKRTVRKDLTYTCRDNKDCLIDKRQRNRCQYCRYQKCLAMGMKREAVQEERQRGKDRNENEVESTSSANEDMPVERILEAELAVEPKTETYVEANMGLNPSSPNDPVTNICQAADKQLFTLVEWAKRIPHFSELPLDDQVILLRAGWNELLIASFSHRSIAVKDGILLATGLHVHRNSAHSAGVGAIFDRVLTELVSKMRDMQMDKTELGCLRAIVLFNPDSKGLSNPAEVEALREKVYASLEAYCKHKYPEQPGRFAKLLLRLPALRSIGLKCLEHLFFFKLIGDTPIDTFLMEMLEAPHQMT
In words: Binding affinity to human RXRalpha-LBD (224 to 462 residues) expressed in Escherichia coli BL21(DE3) incubated for 2 hrs by fluorescence assay.

Data set [5] is described as follows: Fluorescence property of compound in EtOH assessed as excitation wavelength by UV-visible spectrophotometric method. Type of data set: physicochemical.
Data set [6] addresses T2, Retinoic acid receptor RXR-alpha (Homo sapiens) (UniProt P19793).
T2 sequence (whole entry): T1 sequence (P19793 whole entry)
In words: Antagonist activity against human RXRalpha expressed in COS1 cells incubated for 18 hrs by SEAP reporter gene assay. It counts as cell-based. The following applies: COS-1, filed as antagonist. A general note: In a reporter assay the amount or activity of a reporter protein is the signal.

The nature of data set [7]: Fluorescence property of compound in MeOH assessed as excitation wavelength by UV-visible spectrophotometric method. It counts as physicochemical. The procedure, abridged:
as §1

A short description of data set [8]: Fluorescence property of compound in MeOH assessed as molar extinction coefficient by UV-visible spectrophotometric method. It counts as physicochemical.
Data set [9] in a line: Fluorescence property of compound in EtOH assessed as emission wavelength by UV-visible spectrophotometric method. It counts as physicochemical.
The nature of data set [10]: Fluorescence property of compound in EtOH assessed as molar extinction coefficient by UV-visible spectrophotometric method. It counts as physicochemical.
Data set [11] has as its target T1, Retinoic acid receptor RXR-alpha. Briefly: Binding affinity to human RXRalpha-LBD (224 to 462 residues) expressed in Escherichia coli BL21(DE3) incubated for 1 hr by fluorescence polarization assay. Background: Polarisation of emitted light reports the rotation of a fluorescent probe.

The structures appear in SMILES notation. Activity calls are given as the source filed them. No cut-off for these calls is given here.

A word on the Kd: it is the concentration at which binding is half-saturated. A low value points to higher affinity. As to `CC1(C)CCC(C)(C)c2cc(-n3c(C(F)(F)F)nc4cc(C(=O)O)ccc43)c(OCCOCCNc3ccc([N+](=O)[O-])c4nonc34)cc21`, the Activity is 0.224 in [1]; 0.237 in [2]; 530 nm in [3]; 461 nm in data set [5]; 464 nm in data set [7]; 6.7 10^3L/mol in data set [8]. Further, the results for the Activity in data set [9] and in [10] were 527 nm and 8.4 10^3L/mol, respectively. Also, the Kd in data set [4] amounted to 0.629 µM. In addition, the result in data set [6] was Active.

With `CC1=CC(C)=[N+]2C1=C(c1ccc(C(=O)NCCOCCOc3cc4c(cc3-n3c(C(F)(F)F)nc5cc(C(=O)O)ccc53)C(C)(C)CCC4(C)C)cc1)c1c(C)cc(C)n1[B-]2(F)F`, the Activity in [1] is recorded as 0.349; in data set [2], 0.471; in [3] it was 508 nm; in [5] it was 499 nm; in data set [7], 499 nm; in data set [8], 2.8 10^4L/mol. Moreover, the figures for the Activity in data set [9] and in [10] were 509 nm and 2.8 10^4L/mol, respectively. In addition, the Kd came out at 0.761 µM in [4] and 0.375 µM in data set [11]. Moreover, the outcome in data set [6] was Active.

These data come from ChEMBL document CHEMBL4706774, “Creation of Fluorescent RXR Antagonists Based on CBTF-EE and Application to a Fluorescence Polarization Binding Assay” (ACS Med Chem Lett, 2021).
